Calls of active or inactive are those of the source. No cut-off for these calls is given here.
Experiments:
[1] = system: U2OS; test: Anticancer activity against human U2OS cells assessed as reduction in cell proliferation at 2.5 to 5 uM after 48 hrs by WST-1 assay; type: functional; set-up: scale not given: the % may be the effect or the level left
Outline: (§1)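 Cells were exposed to compound for 48 h and proliferation was measured from dose-response curves. NCM460 was tested at doses up to 20 µM. U-2 OS was also read in the 2.5-5.0 µM range. IC50 was calculated from the curves. Data are mean of quadruplicates ± SD from three independent trials.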

[2] = system: MV4-11; test: Induction of apoptosis in human MV4-11 cells assessed as phosphatidylserine externalization at 0.0075 and 5 uM after 48 hrs by AnnexinV/propidium iodide staining based Tali-image based cytometry; type: functional, cell-based
Outline: (§2)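 After 48 h treatment, phosphatidylserine externalization was detected with Annexin V–Alexa Fluor 488, and membrane-permeabilized (necrotic) cells were detected by propidium iodide uptake. Green and/or red populations were quantified by image-based cytometry. Signal above the control baseline was scored as apoptotic, necrotic, or both. Data are mean ± SD of three independent trials.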

[3] = Cytotoxicity against human NCM460 cells assessed as reduction in cell proliferation after 48 hrs by WST-1 assay; type: cell-based; details: NCM460, 48 h; outline: as §1
[4] = system: Jurkat E6.1; test: Anticancer activity against human Jurkat E6-1 cells assessed as reduction in cell proliferation after 48 hrs by WST-1 assay; type: functional, cell-based; details: Jurkat E6.1, 48 h; outline: as §1
[5] = system: U2OS; test: Anticancer activity against human U2OS cells assessed as reduction in cell proliferation after 48 hrs by WST-1 assay; type: functional, cell-based; outline: as §1
[6] = system: MV4-11; test: Anticancer activity against human MV4-11 cells assessed as reduction in cell proliferation after 48 hrs by WST-1 assay; type: functional, cell-based; details: MV4-11, 48 h; outline: as §1
[7] = system: SAOS-2; test: Induction of apoptosis in human Saos2 cells assessed as phosphatidylserine externalization at 0.01 and 5 uM after 48 hrs by AnnexinV/propidium iodide staining based Tali-image based cytometry; type: functional, cell-based; outline: as §2
[8] = biological target: T1, Tubulin (Sus scrofa) (UniProt P02554+P02550); test: Inhibition of porcine brain tubulin polymerization at 3 uM measured for 1 hr by spectrofluorometer analysis
T1 sequence (P02550 whole entry, looked up): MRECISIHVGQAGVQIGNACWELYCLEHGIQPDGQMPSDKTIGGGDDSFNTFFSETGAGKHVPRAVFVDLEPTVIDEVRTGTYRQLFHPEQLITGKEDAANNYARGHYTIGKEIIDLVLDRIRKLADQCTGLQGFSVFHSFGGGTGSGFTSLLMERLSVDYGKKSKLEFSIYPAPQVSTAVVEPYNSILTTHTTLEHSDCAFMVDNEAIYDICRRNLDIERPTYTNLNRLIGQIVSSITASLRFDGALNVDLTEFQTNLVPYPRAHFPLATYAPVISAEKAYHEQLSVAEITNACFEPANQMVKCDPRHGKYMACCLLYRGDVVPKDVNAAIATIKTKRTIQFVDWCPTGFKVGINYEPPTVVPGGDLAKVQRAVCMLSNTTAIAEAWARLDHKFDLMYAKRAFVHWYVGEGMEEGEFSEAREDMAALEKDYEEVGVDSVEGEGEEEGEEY
T1 sequence (P02554 whole entry, looked up): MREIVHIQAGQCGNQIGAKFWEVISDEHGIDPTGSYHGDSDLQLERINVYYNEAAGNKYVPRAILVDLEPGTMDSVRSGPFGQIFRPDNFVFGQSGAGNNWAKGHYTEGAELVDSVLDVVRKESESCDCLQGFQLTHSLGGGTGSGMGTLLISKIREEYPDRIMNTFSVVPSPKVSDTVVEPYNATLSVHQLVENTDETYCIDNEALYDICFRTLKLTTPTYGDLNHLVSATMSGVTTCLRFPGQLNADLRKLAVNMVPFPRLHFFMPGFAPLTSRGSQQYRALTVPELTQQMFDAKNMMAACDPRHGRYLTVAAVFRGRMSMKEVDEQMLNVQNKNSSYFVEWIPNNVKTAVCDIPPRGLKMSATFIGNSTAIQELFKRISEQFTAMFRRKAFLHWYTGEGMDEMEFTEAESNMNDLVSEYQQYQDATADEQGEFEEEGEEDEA
Outline: (§3)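 This was an in vitro tubulin polymerization assay monitored kinetically for 1 h against a DMSO vehicle control. Polymerization was read fluorometrically from incorporation of a fluorescent reporter, in relative fluorescence units. Data are mean of duplicates ± SEM of three independent trials, compared with control.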

[9] = Anticancer activity against human Saos2 cells assessed as reduction in cell proliferation after 48 hrs by WST-1 assay; type: functional, cell-based; details: SAOS-2, 48 h; outline: as §1
[10] = Induction of apoptosis in human NCM460 cells assessed as phosphatidylserine externalization 0.1 and 20 uM after 48 hrs by AnnexinV/propidium iodide staining based Tali-image based cytometry; type: cell-based; details: ncm460, 48 h; outline: as §2
[11] = system: U2OS; test: Anticancer activity against human U2OS cells assessed as reduction in cell proliferation at 10 uM after 48 hrs by WST-1 assay; type: functional, cell-based
Outline: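 This was a blind single-concentration screen of a 600-compound library against U-2 OS osteosarcoma cells. Each compound was tested at 10 µM for 48 h, and reduced proliferation was flagged for follow-up.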

[12] = biological target: T1, Tubulin (Sus scrofa); test: Inhibition of porcine brain tubulin polymerization at 10 uM measured for 1 hr by spectrofluorometer analysis; outline: as §3

| Compound | Activity [1] [%] | Activity [2] | IC50 [3] [µM] | IC50 [4] [µM] | IC50 [5] [µM] | IC50 [6] [µM] | Activity [7] | inhibition [8] | IC50 [9] [µM] | Activity [10] | inhibition [11] | inhibition [12] |
| --- | --- | --- | --- | --- | --- | --- | --- | --- | --- | --- | --- | --- |
| COc1ccc(/C=C\c2cc(OC)c(OC)c(OC)c2)cc1O [COMBRETASTATIN A4] | 30 | Active | > 20 | 0.00608 | 0.0141 | 0.00627 | Active | Active | 0.0114 | Non-toxic |  |  |
| COc1ccc(-c2ccc(OC)c(OC)c2OC)cc1O | 60 | Active | > 20 | 0.965 | > 20 | 2.76 | Active | inactive | 5.43 | Non-toxic | Active | Active |
| COc1cc(-c2ccc(OC)c(OC)c2OC)ccc1O | 60 | Active | > 20 | 0.486 | > 20 | 1.25 | Active | Active | 1.77 | Non-toxic | Active | Active |
